Laboratory results from ChEMBL document CHEMBL4513216, “Probing the Open Global Health Chemical Diversity Library for Multistage-Active Starting Points for Next-Generation Antimalarials” (ACS Infect Dis, 2020).

Assay: Toxicity liver stage against HepG2, at 10uM
Format: cell-based
Parameters: test concentration 10 uM, cell line HepG2-A16-CD81EGFP
Conditions: human, HepG2-A16-CD81EGFP cells; read-out: INHIBITION
Summary of the method: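 Uninfected HepG2-A16-CD81EGFP cells, 3 × 10^3 per well, 1536-well, plated on prespotted compound at 10 μM final, parasite-free screening media added to match infected plates; puromycin 10 μM positive, DMSO 0.5% negative; run in parallel with 48 h PbLuc assay at 37 °C, 5% CO2; viability by CellTiter-Glo luminescence, normalized to controls.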

| SMILES | cytotoxicity at 10 µM [%] |
| --- | --- |
| CC[C@H]1CN2CC[C@H]1C[C@@H]2CNC(=O)Nc1cc(OC)cc(OC)c1 | 3.39 |
| O=C(NC(c1ccccc1)c1cccnc1)C1CC1 (configuration not stated) | 2.99 |
| O=C(NC(c1ccc(Cl)cc1)c1cccnc1)C1CC1 (configuration not stated) | -3.94 |
| CCN1CC(CN2CCOCC2)Oc2ncccc2C1=O (configuration not stated) | -1.1 |
| COc1cc(C2CC(=O)Oc3cc(C)[nH]c(=O)c32)ccc1O (configuration not stated) | -8.64 |
| CC(=O)CSc1sc2c(O)cc(=O)[nH]c2c1C(N)=O | -3.48 |
| Cn1nc(C(=O)N2CCC(Oc3ccc(C#N)cn3)CC2)ccc1=O | -3.33 |
| COCCNC(=O)c1ccc2ccc(N(C)CC3CC3)n2c1 | 0.375 |
| CN(C)C(=O)CNC(=O)c1cc2c(s1)CCN2S(C)(=O)=O | 0.793 |
| O=C(NCc1cccnc1)c1nc2c(s1)CCCN2c1ncccn1 | 8.44 |
| COCCN1C(=O)C[C@H]2[C@H]1CCN2C(=O)c1ccc[nH]1 | 5.89 |
| COCC1CN(C(=O)Cc2cccs2)Cc2nnn(C)c21 (configuration not stated) | 4.99 |
| c1cncc(N2CCOC3(CCCN(c4nncs4)C3)C2)c1 (configuration not stated) | 6.56 |
| Cn1ccc2c(cnc3nc(-c4ccncc4)nn32)c1=O | -4.17 |
| Cn1cc(CNS(=O)(=O)c2cc(F)ccc2F)cn1 | -0.439 |
| Cc1nc2[nH]cnc(Nc3ccn(C)n3)c-2n1 | 18.2 |
| Cc1ncsc1C(=O)N1CCc2nnc(C3CCCCN3C)n2CC1 (configuration not stated) | 3.3 |
| Cc1cn[nH]c1C1COCCN1Cc1cscn1 (configuration not stated) | 2.67 |
| CC1(c2[nH]ncc2C(N)=O)CCN(c2ncccn2)CC1 | 0.462 |
| O=S1(=O)NC(c2ccnc(N3CCCCC3)n2)=Nc2ccccc21 | 18.3 |
| COCCNc1ncc(-c2cccc(F)c2)c(-c2nccn2C)n1 | 13.4 |
| COc1cccc(CN2CCC(Cc3cnc(CN(C)C)cn3)CC2)c1 | -2.82 |
| OCC(CO)N1CCCC(Cc2cnc(Nc3ccccn3)cn2)C1 (configuration not stated) | -5.97 |

| SMILES | cytotoxicity at 10 µM [%] |
| --- | --- |
| COCCC(=O)N1Cc2ccccc2OC2(CCOCC2)C1 | -2.53 |
| O=C(Cc1cccs1)N1CCCCC1c1ccn2ccnc2n1 (configuration not stated) | -6.58 |
| CC(C)(N)C(=O)N1CCCC1c1cncc(Oc2ccccc2)n1 (configuration not stated) | -6.02 |
| Cc1cccc(CC2COCCN(Cc3nccn3C)C2)n1 (configuration not stated) | 1.61 |
| CN1CCC(c2cc(C(F)(F)F)n3ccnc3n2)CC1 | -9.6 |
| CCS(=O)(=O)N1CCC(c2cc3n(n2)[C@@H](C(F)(F)F)C[C@@H](C)N3)CC1 | 0.436 |
| CC(C)CCN1CCC2(CC1)NCc1ccccc1NC2=O | 3.46 |
| O=C(Cc1c[nH]c2ncccc12)NCC(O)c1ccccc1F (configuration not stated) | -3.43 |
| CN(C)S(=O)(=O)NC1CC(=O)N(c2ccccc2Cl)C1 (configuration not stated) | 3.57 |
| CC(C)(C)CNC(=O)c1ccc(C(=O)O)cc1 | -8.17 |
| Cc1[nH]nc2ncc(C(=O)N3CCN(CC(O)C(C)(C)C)CC3)cc12 (configuration not stated) | 4.41 |
| O=C(NCCc1cc(F)ccc1F)NC(CO)c1ccccc1 (configuration not stated) | 8.78 |
| COC(=O)c1oc(CNC(C)(C)c2ccc3c(c2)OCO3)cc1C | 4.47 |
| CCCNC(=O)NCc1nc(C)c(C)o1 | 5.19 |
| CC1CN(C(=O)C2(c3ccc(F)cc3F)CCOCC2)CCO1 (configuration not stated) | -4.84 |
| Cc1ccc(-n2cnnn2)cc1NCC(=O)Nc1cc(F)ccc1F | 6.23 |
| O=S(=O)(CCN1CCCCC1Cn1cccn1)c1ccccc1 (configuration not stated) | -8.66 |
| FC(F)(F)C1CCc2nnc(CNCc3cccs3)n2C1 (configuration not stated) | 2.9 |
| NC(=O)CCCNC(=O)c1cc(Br)c2c(c1)OCCO2 | 9.31 |
| CCN(CC)C(=O)CCCNC(=O)Cc1nc(-c2ccco2)oc1C | 1.57 |
| COCCN(Cc1cccnc1)S(=O)(=O)c1ccc(F)cc1C | -5.06 |
| CN1CC(NC(=O)CCCc2cc(Cl)sc2Cl)CCC1=O (configuration not stated) | -5.01 |
| COc1cccc(CN(C)Cn2nc(C(C)(C)C)ccc2=O)c1 | 1.12 |

| SMILES | cytotoxicity at 10 µM [%] |
| --- | --- |
| CCc1ncncc1C(=O)Nc1ccc2ccn(CCN(C)C)c2c1 | 6.11 |
| Cc1n[nH]c(C)c1NC(=O)CN(CC(O)c1ccc(F)cc1)C1CC1 (configuration not stated) | -7.3 |
| CCC(NC(=O)NCc1cc(Cl)ccc1OC)c1noc(C)n1 (configuration not stated) | 4.06 |
| O=C(NCCC1CCN(CC(F)(F)F)CC1)C1CCCO1 (configuration not stated) | 5.48 |
| CCOCCC(=O)N1CC(=O)Nc2cc(Br)ccc21 | 6.87 |
| Cc1cnn(C2CN(Cc3nnc(-c4ccccc4Cl)o3)C2)c1 | -2.76 |
| CCC(C)(C)CC(=O)NC(C)C(=O)Nc1ccc(-n2cncn2)cc1 (configuration not stated) | 3.47 |
| COCCOCC(=O)N(C)Cc1ccc(OCc2cccs2)cc1 | 4.38 |
| CCNC(=O)C1CCCN(c2ccc(C#N)cc2C(F)(F)F)C1 (configuration not stated) | 1.28 |
| CCSc1cncc(N2CCC(NC(=O)C3CCCCC3)CC2)n1 | 16.8 |
| Cc1ccccc1CN1CCC(NCC2CNc3ccnn3C2)CC1 (configuration not stated) | 0.0194 |
| N#Cc1ccc(CNC(=O)NC2CCN(CC(F)F)CC2)cc1 | -6.96 |
| Cc1cc(C)n(C2CCCN(C(=O)c3cccc4[nH]ncc34)C2)n1 (configuration not stated) | 6.22 |
| CN(CCO)Cc1nnc(C2CCN(C(=O)c3cccn3C)CC2)n1C | -0.537 |
| c1ccc2c(c1)CN(c1ncnc3c1CCNC3)CCO2 | 3.13 |
| O=C(NCc1noc(C2CCCO2)n1)c1cn2ccsc2n1 (configuration not stated) | -3.77 |
| CC(C)(C)SCCNC(=O)[C@@]12CNC[C@@H]1CN(S(C)(=O)=O)C2 | 0.251 |
| Cc1cc(C2CCC2)nc(N2CCC3(CC2)OCCCC3O)n1 (configuration not stated) | 4.28 |
| O=C(N1CCC2(CC1)[C@H](O)C[C@@H]2O)C1(c2ccccc2F)CC1 | 6.1 |
| Cc1ccc(C2(O)CCN(Cc3nc(C)n4ccccc34)CC2)nc1 | 3.43 |
| Cc1cnccc1N1CCN(C[C@]2(O)CCCN3CCCC[C@@H]32)CC1 | 10.4 |
| Cc1ccsc1C(=O)N1CCC(c2nccn2Cc2ccncc2)CC1 | 0.535 |
| Cn1ccnc1CN1C[C@@H](CN2CCCCC2)[C@@H](CO)C1 | 11.7 |

| SMILES | cytotoxicity at 10 µM [%] |
| --- | --- |
| CCn1nc(CC(C)C)cc1C(=O)N1CCC(n2cnnc2)CC1 | -7.71 |
| Fc1ccc(CN2CCCC3(CCN(Cc4ncc[nH]4)C3)C2)cc1F (configuration not stated) | -12 |
| CCOc1ncccc1C(=O)N1CCN(C)C2(CCN(C)CC2)C1 | -0.351 |
| CCc1nccc(CN2CCCC(c3nn(C)c(=O)n3CC)C2)n1 (configuration not stated) | -3.69 |
| CN(Cc1ccccc1)C1(C(=O)O)Cc2ccccc2C1 | 1.04 |
| CC(Cn1cncn1)NCc1nncn1C1CCCCC1 (configuration not stated) | -10.4 |
| CCCSc1ncc(Cl)c(C(=O)NC(CCSC)C(=O)O)n1 (configuration not stated) | -6.44 |
| Cc1cc(-n2cnnn2)n2ncnc2n1 | -5.66 |
| CCn1ncc(NC(=O)c2cc(C3CC3)nc3c2c(C)nn3C)c1C | -3.32 |
| CCOC1CCN(C(=O)CN(C)c2cnccn2)CC1 | -6.07 |
| O=C(c1cnccn1)N1CCN(Cc2cscn2)CC1 | -8.36 |
| COCCOc1ccc(CNCC2CNc3cc(C)nn3C2)cn1 (configuration not stated) | -10.7 |
| COC(=O)C(NC(=O)COC1CCCC1)c1cc(F)ccc1F (configuration not stated) | -9.06 |
| COCCCNC(=O)CN(C)C(=O)c1cc(C)ccc1N(C)C(C)C | -4.84 |
| Cc1cnn(CC2CN(Cc3nccn3C)CCO2)c1 (configuration not stated) | -2.06 |
| CC(=O)Nc1nc(CN2CCn3c(nnc3C3CC3)C2)cs1 | -7.91 |
| Cc1nnc(CN2CCC(N(C)Cc3nnc(C4CC4)n3C)C2)o1 (configuration not stated) | -5.36 |
| CC(C(=O)N1CCCN(c2ccc(C#N)cc2)CC1)n1ccnc1 (configuration not stated) | -9.75 |
| COc1c(CNCc2ccc(N(C)C)nc2)c(C(C)C)nn1C | -9.75 |
| Cc1cc(C)c(CNC(=O)NCCOc2ccc3c(c2)CCC3)c(=O)[nH]1 | -23.3 |
| CC(C)c1ccc(C(C)NC(=O)N2CCC(n3cncn3)CC2)cc1 (configuration not stated) | -6.18 |
| Cc1nc(CSCCC(=O)NCc2cccnc2N(C)C)cs1 | -9.19 |
| Cc1cc(C)n(C2CN(CC(O)COc3ccc(F)cc3)C2)n1 (configuration not stated) | -10.5 |

| SMILES | cytotoxicity at 10 µM [%] |
| --- | --- |
| Cc1nnc2n1CCN(C(=O)COCCOc1ccccc1)C2 | 0.529 |
| CCN(Cc1cccc(Cl)c1)Cn1nc(C)c2c(C)onc2c1=O | -13 |
| O=C(c1ccc(-n2cccn2)nc1)N1CCCN(c2cccnn2)CC1 | 0.65 |
| O=C(NCCNc1ccc(C(F)(F)F)cn1)c1cncc(Br)c1 | 2.24 |
| O=C(CCc1nccs1)N1CCN(c2ncccn2)CC1 | -0.313 |
| C[C@@H](NC(=O)c1cnccn1)c1c(-c2ccc(Cl)cc2)noc1C(=O)O | 4.26 |
| Cc1ccc2c(n1)N(C)CCN(CCN1CCCC1)C2 | -8.84 |
| COCC1c2c(cnn2C)CCN1Cc1cccc(C)c1 (configuration not stated) | 0.951 |
| c1cnn(CCCO[C@@H]2CC[C@H]3[C@H]2OCCN3CC2CCOCC2)c1 | 7.77 |
| COCCN1CCCC12CCN(Cc1cccnc1OC)CC2 | 15.4 |
| CN1Cc2cnn(CC3CCCC3)c2C(COCC2CC2)C1 (configuration not stated) | -1.6 |
| c1cncc(O[C@H]2CC[C@H]3[C@H]2OCCN3C2CCC2)c1 | -6.69 |
| Cc1cc(CCC(=O)N(C)C)nc(C2CCCCN2)n1 (configuration not stated) | -2.39 |
| Cn1cc(N2CCC3(CCN(Cc4nccs4)C3)C2=O)cn1 (configuration not stated) | 3.76 |
| Cc1noc(C)c1CN1CCc2ncc(Cn3cccn3)n2CC1 | 2.65 |
| COCCN1CCC2(CC1)CN(C(=O)N(C)C)c1ccc(C)cc12 | 7.74 |
| Cc1noc(C)c1CN1C[C@@H]2C[C@H](C(=O)NCC3CC3)N(C)[C@@H]2C1 | -1.24 |
| CC(C)[C@H](N)CC(=O)Nc1nc(-c2cnc(N3CCOCC3)nc2)cs1 | -9.8 |
| Cc1nnc(CN2CCC3(CCC(=O)N(C4CCC(O)CC4)C3)CC2)o1 (configuration not stated) | -8.23 |
| CC(C)(C)c1ccc(OCC(N)=O)c(CN2C[C@H]3CC(O)C[C@H]3C2)c1 (some centres not stated) | -5.28 |
